Results on 13 compounds are retold here after ChEMBL document CHEMBL1154767, “Reversal agent and linker variants of reversed chloroquines: activities against Plasmodium falciparum” (J Med Chem, 2010).

Data set [1] deals with Plasmodium falciparum. Briefly: Antimalarial activity against chloroquine-resistant Plasmodium falciparum Dd2 after 72 hrs by fluorescence based method. The format is functional, organism-based. Conditions: Dd2, 72 h. The method in brief:
(§1)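 Asynchronous parasite cultures diluted with uninfected erythrocytes in RPMI-1640 plus 0.5% Albumax II to 0.2% parasitemia, 2% hematocrit. Drugs diluted from 10 mM DMSO stock, final 0 to 10^-4 M, triplicate wells. After 72 h under standard culture conditions, read by SYBR Green I fluorescence (ex 497, em 520 nm). IC50 from nonlinear regression of fluorescence vs log[drug].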

Data set [2] has as its system Plasmodium falciparum. The experiment in a line: Antimalarial activity against chloroquine-sensitive Plasmodium falciparum D6 after 72 hrs by fluorescence based method. In kind it is functional, organism-based. Conditions: D6, 72 h. The essentials:
as §1

Data set [3] in a line: Therapeutic index, ratio of IC50 for C57B1/6J mice (Mus musculus) splenic lymphocyte to IC50 for chloroquine-sensitive Plasmodium falciparum D6. Conditions: read-out: TI.
A short description of data set [4]: Therapeutic index, ratio of IC50 for C57B1/6J mice (Mus musculus) splenic lymphocyte to IC50 for chloroquine-resistant Plasmodium falciparum Dd2. The settings on record: read-out: TI.

As a reminder, the IC50 is the concentration that gives 50% inhibition. A higher IC50 goes with weaker potency in that assay.

Regarding `CN(CCCNc1ccnc2cc(Cl)ccc12)CCCN1c2ccccc2CCc2ccccc21`, the half-inhibitory concentration (IC50) in the data set on Plasmodium falciparum [1] came to 0.005 µM; in the data set on Plasmodium falciparum [2], 0.003 µM.
For `O=C(CNCCNc1ccnc2cc(Cl)ccc12)N(Cc1ccccc1)Cc1ccccc1`, the IC50 with Plasmodium falciparum [1] is 0.016 µM; in the data set with Plasmodium falciparum [2], 0.014 µM.
Consider `Clc1ccc2c(NCCNCCCN(Cc3ccccc3)Cc3ccccc3)ccnc2c1`, for which the results for the IC50 in the data set on Plasmodium falciparum [1] and in the data set on Plasmodium falciparum [2] were 0.016 µM and 0.007 µM, respectively.
For `O=C(CNCCNc1ccnc2cc(Cl)ccc12)N(c1ccccc1)c1ccccc1`, the figures for the selectivity ratio in data set [3] and in data set [4] were 12000 and 4800, respectively. The IC50 in the data set on Plasmodium falciparum [1] turned out to be 0.013 µM; in the data set on Plasmodium falciparum [2], 0.005 µM.
`O=C(CN(CCNc1ccnc2cc(Cl)ccc12)CC(=O)N(c1ccccc1)c1ccccc1)N(c1ccccc1)c1ccccc1`: the concentration for half-maximal inhibition (IC50) with Plasmodium falciparum [1] was found to be 0.052 µM; in the data set on Plasmodium falciparum [2], 0.03 µM.
`Clc1ccc2c(NCCCNCCCCN(Cc3ccccc3)Cc3ccccc3)ccnc2c1`: the values for the IC50 with Plasmodium falciparum [1] and with Plasmodium falciparum [2] were 0.011 µM and 0.008 µM, respectively.
Take `Clc1ccc2c(NCCN(CCN(Cc3ccccc3)Cc3ccccc3)CCN(Cc3ccccc3)Cc3ccccc3)ccnc2c1`: the 50% inhibitory concentration (IC50) was 0.005 µM in the data set on Plasmodium falciparum [1] and 0.002 µM in the data set with Plasmodium falciparum [2].
For the compound `O=C(CN1CCN(c2ccnc3cc(Cl)ccc23)CC1)N(c1ccccc1)c1ccccc1`, the results for the IC50 in the data set on Plasmodium falciparum [1] and with Plasmodium falciparum [2] were 0.101 µM and 0.049 µM, respectively.
Regarding `Clc1ccc2c(NCCCNCCCN(Cc3ccccc3)Cc3ccccc3)ccnc2c1`, the figures for the 50% inhibitory concentration (IC50) with Plasmodium falciparum [1] and with Plasmodium falciparum [2] were 0.034 µM and 0.023 µM, respectively.
For the compound `Clc1ccc2c(NCCCNCCN(c3ccccc3)c3ccccc3)ccnc2c1`, the IC50 was found to be 0.027 µM in the data set with Plasmodium falciparum [1] and 0.026 µM in the data set with Plasmodium falciparum [2].
As for `Clc1ccc2c(NCCCNCCN(Cc3ccccc3)Cc3ccccc3)ccnc2c1`, the 50% inhibitory concentration (IC50) is 0.006 µM with Plasmodium falciparum [1] and 0.002 µM with Plasmodium falciparum [2].
`Clc1ccc2c(NCCNCCN(Cc3ccccc3)Cc3ccccc3)ccnc2c1`: the IC50 in the data set with Plasmodium falciparum [1] came out at 0.016 µM; in the data set on Plasmodium falciparum [2] it was 0.01 µM.
Take `Clc1ccc2c(N3CCN(CCN(Cc4ccccc4)Cc4ccccc4)CC3)ccnc2c1`: the results for the half-maximal inhibitory concentration (IC50) with Plasmodium falciparum [1] and with Plasmodium falciparum [2] were 0.115 µM and 0.052 µM, respectively.
